# Screening results (PubChem BioAssay)
# A selection: hits, their analogues and other compounds. The true share with any hit is near 3.5%.
# BB579 growth dn – reduces growth of yeast BB579 in restrictive medium | S. cerevisiae BB579 growth, OD615, 48 h | actives 0.51% (n = 140,000) | AID 804 | inhibition, % at 10 µM;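 active = inhibition above a set limit, 3 SD over the mean compound inhibition, cut at about 44% in these data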
#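 Assay system – yeast BB579 (DeaD) · Dosing – single compound dose of 10 µM, 0.25% DMSO final · Detection – OD615 turbidity measurement · Buffer or medium – CSMM-D restrictive synthetic medium containing dextrose (glucose) · Benchmarks – positive control amphotericin B 10 µg/mL · Incubation – 48 h exposure, 30 °C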
# HMGR II inh – E. faecalis class II HMG-CoA reductase inhibition | actives 0.41% (n = 190,000) | purified E. faecalis HMGR, NADPH absorbance 340 nm kinetic | inhibition, % at 10 µM;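 active = inhibition above a set limit, the median over all tested compounds plus 3 SD, cut at about 9.5% in these data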;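 also: enzyme runs in reverse so mevalonate oxidation gives rising NADPH absorbance; 0% = complete reaction with DMSO and 100% = background rate lacking mevalonate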
# MT stabilize HCS – microtubule stabilizers in HeLa cells; % tubulin-high responders, % at 10 µM; actives 0.83% (n = 200,000); HeLa tubulin immunostaining HCS, 24 h; share of cells brighter than vehicle mean+2SD;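 active = plate Z-score above 3 for both tubulin-high and condensed-nucleus cell shares, with cell loss under 80%, at 10 µM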;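 also: anti alpha tubulin signal scored within the nucleus-defined area of each cell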
# RAM inhibit – inhibitors of the yeast RAM network; S. cerevisiae dse1pr::URA3 reporter, 5-FOA growth OD615, 2 d; analog-sensitive cbk1-as2 kinase mutant strain; inhibition, % at 50 µM; actives 1.8% (n = 190,000); AID 868;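 active = inhibition above a set limit, 3 SD over mean compound inhibition, cut at about 8.4% in these data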;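 also: 0% = DMSO-only wells with no growth and 100% = 10 µM 1-NA-PP1 full growth; inhibition rescues growth on 5-FOA so higher OD means more RAM inhibition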
# Yeast lifespan up – extends the lifespan of yeast | S. cerevisiae growth with nicotinamide, OD615; deaD strain in restrictive glucose medium | inhibition of the nicotinamide effect, % at 10 µM | actives 0.68% (n = 130,000) | AID 775;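 active = inhibition above a set limit, placed 3 SD over the median of all compounds, cut at about 26% in these data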;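 also: 0% = nicotinamide-treated wells and 100% = cells grown without nicotinamide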
#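 Buffer or medium: CSMM-D glucose medium, restrictive; test system: modified budding yeast, DeaD strain; compound: single dose 10 µM compound, 0.25% DMSO; schedule: culture preincubation 4 h, compound exposure 48 h, both 30 °C; detection: optical density (absorbance) at 615 nm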
# b-catenin transl – modulators of beta-catenin nuclear translocation; nuclear translocation activity, % at 5 µM; HeLa beta-catenin nuclear translocation, immunofluorescence imaging; actives 0.3% (n = 190,000);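 active = nuclear translocation activity above 50% at 5 µM, with a well cell count of 50 or more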;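 also: per-cell ratio of nuclear to cytoplasmic median beta-catenin stain intensity; plate controls were DMSO negative control for no effect and GSK-3 inhibitor IX positive control for full effect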
#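 Signal – beta-catenin immunofluorescence imaging with DAPI · Test system – human HeLa cell line · Dosing – 5 µM primary single dose, 0.1% DMSO, 0.02–20 µM confirmation series · Measure – % activation, nuclear-to-cytoplasmic median beta-catenin signal ratio per cell · Incubation – 24 h compound exposure at 37°C, 5% CO2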
# * hit, by the source's call; . = no result given.
SMILES,BB579 growth dn,HMGR II inh,MT stabilize HCS,RAM inhibit,Yeast lifespan up,b-catenin transl
CC(C)(C)C(=O)Nc1cc(C(F)(F)F)ccc1-n1ccnc1,.,13*,3,2,.,7
CCCCC1(C(=O)OCC)CC(CSC(=N)N)OC1=O (stereo not drawn),.,-1,4,-1,.,0
NS(=O)(=O)c1ccc(CNC(=S)NCc2ccc(Cl)cc2)cc1,3,1,11*,2,-3,1
CC(/C=N/NC(=O)c1cc(-c2ccncc2)nc2ccccc12)=C\c1ccco1,-47,-1,16*,2,-6,49
Cc1ccc2cc(/C=N/NC(=O)CN3CCCCC3)c(Cl)nc2c1,.,0,2,1,.,-1
OCc1ccc(O)c2ncccc12,96*,-2,2,3,-21,-1
Cn1nc(C(F)(F)F)c(-c2ccc(Br)cc2)c1NC(=O)Nc1ccc(F)cc1F,.,.,.,.,.,2
Cc1ccc(S(=O)(=O)Nc2ccc3c4c(cccc24)CC3)c(C)c1,.,.,42*,.,.,.
O=C(c1ccc(F)cc1)C1CCN(C(=S)NCC2CCCO2)CC1 (stereo not drawn),.,12*,3,0,.,2
CCCOc1ccc(N2C(=O)CC(N(CCc3ccc(OC)c(OC)c3)C(=O)c3ccccc3)C2=O)cc1 (stereo not drawn),.,.,.,.,.,2
Cc1ccc(-n2c(C)cc(C(=O)COC(=O)c3ccc[nH]c3=O)c2C)cc1,93*,2,3,0,-6,-1
Cc1cc(C(=O)Nc2ccc3c(c2)OCCO3)c(C)o1,-36,-1,8,0,-25,-1
COc1cc(/C=C(/C#N)c2ccccc2F)ccc1OCc1ccccc1,-26,-3,2,10*,3,0
COc1ccccc1N1CCN(C(=S)Nc2cccc(C)c2)CC1,.,-7,8.7*,0,.,6
CCCOc1ccc(N2CC(C(=O)NC3=NCCS3)CC2=O)cc1 (stereo not drawn),.,-1,4,0,.,1
COc1cc(Cl)c(C)cc1NC(=O)CCCn1c(=O)oc2ccccc21,11,-8,2,1,-2,0
O=C(NCc1ccc(Cl)cc1)c1cc([N+](=O)[O-])ccc1Cl,.,-8,4,3,.,0
CCOc1cc(C2c3c(oc4cc(C)c(Cl)cc4c3=O)C(=O)N2Cc2ccco2)ccc1O (stereo not drawn),-62,1,6,8.4*,-8,-2
CCOC(=O)c1cc(-c2ccc(C)cc2)n(CCC(=O)NC(C)CC)c1C (stereo not drawn),-25,-6,2,6,-5,-1
O=S(=O)(/N=C(/Nc1ccc(Cl)cc1Cl)c1ccccc1)c1cccs1,.,-2,4,3,.,-1
O=C(Nc1ccccc1N1CCCCC1)c1ccc(-c2cccc(Cl)c2)o1,-24,-8,2,9.5*,0,1
Cc1ccc(/C=C(\NC(=O)c2ccc(C)cc2)C(=O)NCCCn2ccnc2)cc1,.,9,2,1,.,0
CC(C)C(=O)Nc1ccc2nn(-c3ccccc3)nc2c1,.,-1,5,1,.,0
Cc1nn(-c2ccccc2)c(Cl)c1/C=C1/C(=N)N2N=C(C(C)C)SC2=NC1=O,-5,-3,9.9*,1,-1,-3
OC1CCN(c2cc(-c3ccccc3)nc3cc(-c4ccc(F)cc4)nn23)CC1,.,1,2,9.6*,.,0
SMILES,BB579 growth dn,HMGR II inh,MT stabilize HCS,RAM inhibit,Yeast lifespan up,b-catenin transl
CC(C)Cn1c(=O)c(C(=O)Nc2cnccn2)c(O)c2ccccc21,-23,-5,3,1,68*,0
Cc1cc(Nc2ccc(O)cc2)n2c(nc3ccccc32)c1C#N,.,-2,1,9.1*,.,0
COc1cccc(C2=CC(c3ccc(OC)c(OC)c3OC)n3nnnc3N2)c1 (stereo not drawn),-22,-2,3,1,-3,1
CCCCn1ccnc1C(=O)c1cccc(S(=O)(=O)N2CC(C)CC(C)C2)c1 (stereo not drawn),-42,-3,1,8.7*,7,.
Cc1ccccc1/C=C1\SC(=S)N(/N=C/c2cc([N+](=O)[O-])ccc2O)C1=O,.,-3,3,1,.,0
Cc1ccc(OC(C)C(=O)Nc2ccc(S(=O)(=O)Nc3cc(C)on3)cc2)cc1 (stereo not drawn),-24,0,4,2,-4,.
O=c1cc(C(F)(F)F)[nH]c2c(C(F)(F)F)cccc12,90*,-7,3,-2,-1,.
COc1cccc(NC(=O)NCc2ccccc2F)c1,.,-2,4,0,.,1
CCN(CC)S(=O)(=O)c1ccc2[nH]cc(C(=O)NCCC3=CCCCC3)c(=O)c2c1,-17,0,33*,2,-23,0
O=C(CNc1cccc2ccccc12)N/N=C/c1ccc[nH]1,.,.,.,.,.,0
CCC1CCCCN1C(=O)CCn1ccnc1 (stereo not drawn),.,15*,3,-1,.,-1
COCCCC1CCN(Cc2cn[nH]c2-c2cc(OC)c(OC)c(OC)c2)CC1,.,0,2,0,.,-3
COC(=O)c1ccc(C)c(NS(=O)(=O)c2ccc(C)c([N+](=O)[O-])c2)c1,-43,-2,3,0,-2,-3
Cc1noc(C)c1COc1cccc(C(=O)OCCOc2ccc(F)cc2)c1,-17,-9,2,8.7*,-8,-10
N#Cc1c(SCC(N)=O)nsc1SCc1ccc(Cl)cc1,-73,-2,2,9.2*,-2,.
Cc1ccc(NC(=O)c2cc(NC(=O)CCC(=O)O)ccc2N2CCCCC2)cc1,-31,2,2,9.0*,-9,-1
COC(=O)C1=C(C)N(C)C(=S)N(C)C1c1ccc(OC)cc1 (stereo not drawn),.,12*,4,-1,.,-3
O=C(NCC(c1ccco1)N1CCCC1)c1ccccc1F (stereo not drawn),-6,-5,2,-1,-3,0
CCOc1ccc(N(CC(=O)N2CCC(Cc3ccccc3)CC2)S(C)(=O)=O)cc1,.,1,2,1,.,2
COC(=O)CSc1nc2ccc(NC(=O)c3ccccc3C(=O)N3CCOCC3)cc2s1,-32,-11,2,9.1*,-5,0
O=C(Cc1cccs1)N1CCN=C1SCc1ccc(Br)cc1,.,-4,3,1,.,-1
Oc1cccc2ccc(/C=C/c3cccs3)nc12,59*,-1,5,0,-18,.
O=C(COc1ccc2c(c1)OCO2)Nc1ccccc1C(F)(F)F,.,-1,3,3,.,-1
CCCn1c(-c2ccccc2)cc(SC)c(C#N)c1=O,.,-5,4,2,.,3
Cc1ccc(C(=O)CC2(O)C(=O)N(C)c3ccccc32)s1 (stereo not drawn),.,14*,2,3,.,0
